Results from ChEMBL document CHEMBL1268891, “Novel synthetic 2-amino-10-(3,5-dimethoxy)benzyl-9(10H)-acridinone derivatives as potent DNA-binding antiproliferative agents” (Bioorg Med Chem, 2010).
The source made the active and inactive calls. The rule behind the calls is not given here.

Tests used:
[1] = tested on: CCRF-CEM; assay: Cytotoxicity against human CCRF-CEM cells after 48 hrs by MTT assay; assay type: functional, cell-based
Summary of the method: (§1)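 CCRF-CEM cells grown in RPMI 1640 with 10% FBS and penicillin/streptomycin at 37 °C, 5% CO₂. Seeded at 2×10^5 cells/mL and exposed to graded doses from DMSO stock, in quintuplicate, for 48 h. MTT (5 mg/mL) added for 4 h, formazan dissolved in DMSO and read at 490 nm. IC50 is the concentration giving 50% growth inhibition.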

[2] = target: T1, DNA topoisomerase 1 (Homo sapiens) (UniProt P11387); assay: Inhibition of human recombinant DNA topoisomerase 1-mediated DNA cleavage assessed as relaxation of supercoiled pBR322 plasmid DNA at 50 uM […] by ethidium bromide staining
T1 sequence (whole entry): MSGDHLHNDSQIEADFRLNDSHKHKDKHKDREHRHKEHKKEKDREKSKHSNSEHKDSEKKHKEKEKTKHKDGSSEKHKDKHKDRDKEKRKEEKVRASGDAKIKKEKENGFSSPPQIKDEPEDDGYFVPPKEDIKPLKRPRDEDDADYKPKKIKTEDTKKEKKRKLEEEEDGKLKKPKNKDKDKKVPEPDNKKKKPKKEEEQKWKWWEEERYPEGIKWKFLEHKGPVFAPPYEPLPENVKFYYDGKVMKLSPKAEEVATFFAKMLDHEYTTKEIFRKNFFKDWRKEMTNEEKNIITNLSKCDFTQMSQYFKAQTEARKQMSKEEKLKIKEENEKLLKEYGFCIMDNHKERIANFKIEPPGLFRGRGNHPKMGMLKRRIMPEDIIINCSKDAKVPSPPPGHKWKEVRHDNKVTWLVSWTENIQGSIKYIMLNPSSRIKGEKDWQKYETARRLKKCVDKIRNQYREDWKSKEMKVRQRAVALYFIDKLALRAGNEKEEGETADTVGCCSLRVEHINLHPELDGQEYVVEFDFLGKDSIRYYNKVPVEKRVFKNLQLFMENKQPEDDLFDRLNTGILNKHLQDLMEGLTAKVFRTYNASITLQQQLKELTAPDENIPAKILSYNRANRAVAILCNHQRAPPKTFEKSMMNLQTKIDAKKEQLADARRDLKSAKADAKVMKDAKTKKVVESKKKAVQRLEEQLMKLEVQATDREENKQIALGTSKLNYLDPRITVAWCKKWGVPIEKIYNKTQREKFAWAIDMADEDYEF
Summary of the method: (§2)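 pBR322 (100 ng) incubated with 1.0 unit recombinant human topoisomerase I, with or without compound (10–50 or 250 μM), for 30 min at 37 °C. DMSO control included. Products run on 1% agarose in TAE at 100 V for 25 min and stained with ethidium bromide.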

[3] = target: T1, DNA topoisomerase 1 (Homo sapiens); assay: Inhibition of human recombinant DNA topoisomerase 1-mediated DNA cleavage assessed as relaxation of supercoiled pBR322 plasmid DNA at 250 uM […] by ethidium bromide staining; summary of the method: as §2
[4] = tested on: A549; assay: Cytotoxicity against human A549 cells after 48 hrs by MTT assay; assay type: functional, cell-based; settings: A549, 48 h
Summary of the method: as §1, with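 “A549, HepG2 and MCF7” for “CCRF-CEM”, “DMEM” for “RPMI 1640”, “treated with” for “exposed to”, “MTT” for “MTT (5 mg/mL)”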

[5] = tested on: HepG2; assay: Cytotoxicity against human HepG2 cells after 48 hrs by MTT assay; assay type: functional, cell-based; settings: HepG2, 48 h
Summary of the method: as §1, with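 “A549, HepG2 and MCF7” for “CCRF-CEM”, “DMEM” for “RPMI 1640”, “treated with” for “exposed to”, “MTT” for “MTT (5 mg/mL)”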

[6] = tested on: MCF7; assay: Cytotoxicity against human MCF7 cells after 48 hrs by MTT assay; assay type: functional, cell-based; settings: MCF7, 48 h
Summary of the method: as §1, with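 “A549, HepG2 and MCF7” for “CCRF-CEM”, “DMEM” for “RPMI 1640”, “treated with” for “exposed to”, “MTT” for “MTT (5 mg/mL)”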

[7] = tested on: Calf thymus DNA; assay: Binding affinity to calf thymus DNA assessed as intercalation by UV-vis spectral analysis; assay type: nucleic-acid assay; settings: Bos taurus
Summary of the method: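 Compound at 40 μM titrated with ct DNA at 0–80 μM in 10 mM Tris-HCl, 50 mM NaCl, pH 7.2. Incubated 5 min, then spectra read in a 1.0 cm quartz cell. Kb obtained from a plot of [DNA]/(εa−εf) against [DNA], with DNA concentration in base pairs.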

[8] = tested on: Calf thymus DNA; assay: Binding affinity to calf thymus DNA assessed as intercalation at 20 uM by fluorescence emission spectral analysis; assay type: nucleic-acid assay; settings: Bos taurus
Summary of the method: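 Compound at about 20 μM final (from 5 mM DMSO stock) in 10 mM Tris-HCl, 50 mM NaCl, pH 7.2, with or without ct DNA at 20 or 40 μM final. Emission recorded after equilibrium on excitation at 380 nm. DNA concentration set by A260 (6600 M⁻¹ cm⁻¹ per phosphate; A260:A280 1.87).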

| Activity [2] | Activity [3] | Kb [7] | Activity [8] | SMILES | IC50 [1] | IC50 [4] | IC50 [5] | IC50 [6] |
| --- | --- | --- | --- | --- | --- | --- | --- | --- |
| inactive | Active | 5 ×10⁴ /M | Active | COc1cc(Cn2c3ccccc3c(=O)c3cc(NC(=O)CCN4CCCC4)ccc32)cc(OC)c1 | 280 nM | 25900 nM | 4000 nM | 5700 nM |
| inactive | Active |  |  | COc1cc(Cn2c3ccccc3c(=O)c3cc(NC(=O)CCN4CCCCC4)ccc32)cc(OC)c1 | 600 nM |  |  |  |
| Active |  | 1.5 ×10⁵ /M | Active | COc1cc(Cn2c3ccccc3c(=O)c3cc(NC(=O)CN)ccc32)cc(OC)c1 | 390 nM | 3400 nM | 6500 nM | 11700 nM |
| inactive | Active |  |  | COc1cc(Cn2c3ccccc3c(=O)c3cc(NC(=O)CCCN)ccc32)cc(OC)c1 | 670 nM |  |  |  |
| inactive | Active |  |  | COc1cc(Cn2c3ccccc3c(=O)c3cc(NC(=O)CCN4CCOCC4)ccc32)cc(OC)c1 | 3010 nM |  |  |  |
| inactive | Active |  |  | COc1cc(Cn2c3ccccc3c(=O)c3cc(NC(=O)CCN)ccc32)cc(OC)c1 | 2550 nM |  |  |  |
| inactive | Active |  |  | COc1cc(Cn2c3ccccc3c(=O)c3cc(NC(=O)CCN4CCC(O)CC4)ccc32)cc(OC)c1 | 640 nM |  |  |  |

Continued, molecule first:

| SMILES | Activity [2] | Activity [3] | Kb [7] | Activity [8] | IC50 [1] | IC50 [4] | IC50 [5] | IC50 [6] |
| --- | --- | --- | --- | --- | --- | --- | --- | --- |
| COc1cc(Cn2c3ccccc3c(=O)c3cc(NC(=O)CCCCN)ccc32)cc(OC)c1 | inactive | Active |  |  | 1190 nM |  |  |  |
| CCN(CC)CCC(=O)Nc1ccc2c(c1)c(=O)c1ccccc1n2Cc1cc(OC)cc(OC)c1 | inactive | Active |  |  | 720 nM |  |  |  |
| COc1cc(Cn2c3ccccc3c(=O)c3cc(NC(=O)C(N)C(C)C)ccc32)cc(OC)c1 (stereo unspecified) | inactive | Active |  |  | 810 nM |  |  |  |
| COc1cc(Cn2c3ccccc3c(=O)c3ccccc32)cc(OC)c1 | inactive | Active |  |  |  |  |  |  |
| COc1cc(Cn2c3ccccc3c(=O)c3cc(NC(=O)CCCCCN)ccc32)cc(OC)c1 | inactive | Active |  |  | 750 nM |  |  |  |
| COc1cc(Cn2c3ccccc3c(=O)c3cc(NC(=O)CCN(C)C)ccc32)cc(OC)c1 | inactive | Active |  |  | 910 nM |  |  |  |
| COc1cc(Cn2c3ccccc3c(=O)c3cc(NC(=O)CCN(CCO)CCO)ccc32)cc(OC)c1 | inactive | Active |  |  | 950 nM |  |  |  |
| COc1cc(Cn2c3ccccc3c(=O)c3cc(NC(=O)C(C)N)ccc32)cc(OC)c1 (stereo unspecified) | inactive | Active |  |  | 610 nM |  |  |  |
| COc1cc(Cn2c3ccccc3c(=O)c3cc(NC(=O)C(N)CCCCN)ccc32)cc(OC)c1 (stereo unspecified) | inactive | Active |  |  | 750 nM |  |  |  |
